Values after ≈ are worked out from the molar mass of the structure shown. Active and inactive are the calls of the source. The calls are words filed in the database; no cut-off is given here.
Experiments:
Trichosporon asahii = experiment: Antifungal activity against Trichosporon asahii 1188 after 72 to 120 hrs by microdilution broth method; type: functional, organism-based
Lichtheimia corymbifera = experiment: Antifungal activity against Absidia corymbifera 272 after 72 to 120 hrs by microdilution broth method; type: functional, organism-based
Mycobacterium avium [1] = experiment: Antimycobacterial activity against pyrazinamide-resistant Mycobacterium avium CNCTC My 80/72 after 5 days by microplate alamar blue assay; type: functional; conditions: CNCTC My 80/72, 120 h
How it was run: (§1)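 Microplate alamar blue assay run at pH 5.6, using conditions optimized for pyrazinamide. Strains came from the Czech National Collection of Type Cultures. MIC was read in µg/mL and converted to µM using molecular weight.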

Candida tropicalis = experiment: Antifungal activity against Candida tropicalis 156 after 72 to 120 hrs by microdilution broth method; type: functional, organism-based
Klebsiella pneumoniae [2] = experiment: Antibacterial activity against ESBL positive Klebsiella pneumoniae J 14368/08 after 24 to 48 hrs by microdilution broth method; type: functional, organism-based
How it was run: (§2)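 Antibacterial screen with compound concentrations up to a highest level of 500 µM. Results expressed as MIC in µM.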

Mycobacterium kansasii = experiment: Antimycobacterial activity against pyrazinamide-resistant Mycobacterium kansasii CNCTC My 235/80 after 5 days by microplate alamar blue assay; type: functional; conditions: CNCTC My 235/80, 120 h; how it was run: as §1
Klebsiella pneumoniae [3] = experiment: Antibacterial activity against Klebsiella pneumoniae D 11750/08 after 24 to 48 hrs by microdilution broth method; type: functional, organism-based; how it was run: as §2
Pichia kudriavzevii = experiment: Antifungal activity against Candida krusei E28 after 72 to 120 hrs by microdilution broth method; type: functional, organism-based
Aspergillus fumigatus = experiment: Antifungal activity against Aspergillus fumigatus 231 after 72 to 120 hrs by microdilution broth method; type: functional, organism-based
Escherichia coli = experiment: Antibacterial activity against Escherichia coli CCM 4517 after 24 to 48 hrs by microdilution broth method; type: functional, organism-based; how it was run: as §2
Pseudomonas aeruginosa = experiment: Antibacterial activity against Pseudomonas aeruginosa CCM 1961 after 24 to 48 hrs by microdilution broth method; type: functional, organism-based; how it was run: as §2
Nakaseomyces glabratus = experiment: Antifungal activity against Candida glabrata 20/I after 72 to 120 hrs by microdilution broth method; type: functional, organism-based
[4] = tested on: Staphylococcus epidermidis; experiment: Antibacterial activity against Staphylococcus epidermidis H 6966/08 after 48 hrs by microdilution broth method; type: functional; how it was run: as §2
Enterococcus sp. = experiment: Antibacterial activity against Enterococcus sp. J 14365/08 after 24 to 48 hrs by microdilution broth method; type: functional, organism-based; how it was run: as §2
[5] = tested on: Mycobacterium tuberculosis; experiment: Antimycobacterial activity against Mycobacterium tuberculosis H37Rv CNCTC My 331/88 after 5 days by microplate alamar blue assay; type: functional; conditions: H37Rv CNCTC My 331/88, 120 h; how it was run: as §1
[6] = tested on: Staphylococcus epidermidis; experiment: Antibacterial activity against methicillin-resistant Staphylococcus epidermidis H 5996/08 after 24 to 48 hrs by microdilution broth method; type: functional, organism-based
Mycobacterium avium [7] = experiment: Antimycobacterial activity against pyrazinamide-resistant Mycobacterium avium CNCTC My 152/73 after 5 days by microplate alamar blue assay; type: functional; conditions: CNCTC My 152/73, 120 h; how it was run: as §1
[8] = tested on: Trichophyton mentagrophytes; experiment: Antifungal activity against Trichophyton mentagrophytes after 72 to 120 hrs by microdilution broth method; type: functional, organism-based
[9] = tested on: Trichophyton mentagrophytes; experiment: Antifungal activity against Trichophyton mentagrophytes 445 after 72 to 120 hrs by microdilution broth method; type: functional, organism-based
[10] = Lipophilicity, log K of the compound by HPLC analysis; type: physicochemical
[11] = tested on: Staphylococcus epidermidis; experiment: Antibacterial activity against Staphylococcus epidermidis H 6966/08 up to 500 uM after 24 to 48 hrs by microdilution broth method; type: functional, organism-based; how it was run: as §2
Candida albicans = experiment: Antifungal activity against Candida albicans ATCC 44859 after 72 to 120 hrs by microdilution broth method; type: functional, organism-based
Staphylococcus aureus = experiment: Antibacterial activity against Staphylococcus aureus CCM 4516/08 after 24 to 48 hrs by microdilution broth method; type: functional, organism-based; how it was run: as §2

| Structure (SMILES) | Activity (Trichosporon asahii) | Activity (Lichtheimia corymbifera) | MIC (Mycobacterium avium [1]) [µg/mL] | Activity (Candida tropicalis) | Activity (Klebsiella pneumoniae [2]) | MIC (Mycobacterium kansasii) | Activity (Klebsiella pneumoniae [3]) | Activity (Pichia kudriavzevii) | Activity (Aspergillus fumigatus) | Activity (Escherichia coli) | Activity (Pseudomonas aeruginosa) | Activity (Nakaseomyces glabratus) | Activity [4] | Activity (Enterococcus sp.) | MIC [5] | Activity [6] | MIC (Mycobacterium avium [7]) [µg/mL] | Activity [8] | Activity [9] | log K [10] | also measured |
| --- | --- | --- | --- | --- | --- | --- | --- | --- | --- | --- | --- | --- | --- | --- | --- | --- | --- | --- | --- | --- | --- |
| CCCCCNc1cnc(C(N)=O)cn1 | inactive | inactive | > 100 | inactive | inactive | > 100 µg/mL | inactive | inactive | inactive | inactive | inactive | inactive | inactive | inactive | > 100 µg/mL | inactive | > 100 | inactive | inactive | 0.0181 | Activity [11]: inactive; Activity (Candida albicans): inactive; Activity (Staphylococcus aureus): inactive |
| NC(=O)c1cnc(NCCc2ccccc2)cn1 | inactive | inactive | > 100 | inactive | inactive | 100 µg/mL | inactive | inactive | inactive | inactive | inactive | inactive | inactive | inactive | 206 µM | inactive | > 100 | inactive | inactive | -0.0382 | Activity [11]: inactive; Activity (Candida albicans): inactive; Activity (Staphylococcus aureus): inactive |
| CCCCCNc1cncc(C(N)=O)n1 | inactive | inactive | > 100 | inactive | inactive | > 100 µg/mL | inactive | inactive | inactive | inactive | inactive | inactive | inactive | inactive | 100 µg/mL | inactive | > 100 | inactive | inactive | -0.0095 | Activity [11]: inactive; Activity (Candida albicans): inactive; Activity (Staphylococcus aureus): inactive |
| NNC(=O)c1ccncc1 [ISONIAZID] | – | – | 12.5 (≈ 91.1 µM) | – | – | 11 µM | – | – | – | – | – | – | – | – | 3 µM | – | 6.25 (≈ 45.6 µM) | – | – | -0.7432 | – |
| NC(=O)c1cncc(N)n1 | inactive | inactive | > 100 | inactive | inactive | > 100 µg/mL | inactive | inactive | inactive | inactive | inactive | inactive | inactive | inactive | > 100 µg/mL | inactive | > 100 | inactive | inactive | -0.7814 | Activity [11]: inactive; Activity (Candida albicans): inactive; Activity (Staphylococcus aureus): inactive |
| CCCCCCCNc1cncc(C(N)=O)n1 | inactive | inactive | 100 (≈ 423 µM) | inactive | inactive | 212 µM | inactive | inactive | inactive | inactive | inactive | inactive | inactive | inactive | 106 µM | inactive | 100 (≈ 423 µM) | inactive | inactive | 0.4273 | Activity [11]: inactive; Activity (Candida albicans): inactive; Activity (Staphylococcus aureus): inactive |
| CCCNc1cnc(C(N)=O)cn1 | inactive | inactive | > 100 | inactive | inactive | > 100 µg/mL | inactive | inactive | inactive | inactive | inactive | inactive | inactive | inactive | > 100 µg/mL | inactive | > 100 | inactive | inactive | -0.3878 | Activity [11]: inactive; Activity (Candida albicans): inactive; Activity (Staphylococcus aureus): inactive |
| CCNc1cncc(C(N)=O)n1 | inactive | inactive | > 100 | inactive | inactive | > 100 µg/mL | inactive | inactive | inactive | inactive | inactive | inactive | inactive | inactive | > 100 µg/mL | inactive | > 100 | inactive | inactive | -0.6318 | Activity [11]: inactive; Activity (Candida albicans): inactive; Activity (Staphylococcus aureus): inactive |
| NC(=O)c1cncc(NCCc2ccccc2)n1 | inactive | inactive | > 100 | inactive | inactive | > 100 µg/mL | inactive | inactive | inactive | inactive | inactive | inactive | inactive | inactive | > 100 µg/mL | inactive | > 100 | inactive | inactive | -0.0986 | Activity [11]: inactive; Activity (Candida albicans): inactive; Activity (Staphylococcus aureus): inactive |
| NC(=O)c1cnc(N)cn1 | inactive | inactive | > 100 | inactive | inactive | > 100 µg/mL | inactive | inactive | inactive | inactive | inactive | inactive | inactive | inactive | > 100 µg/mL | inactive | > 100 | inactive | inactive | -0.7852 | Activity [11]: inactive; Activity (Candida albicans): inactive; Activity (Staphylococcus aureus): inactive |
| CCCNc1cncc(C(N)=O)n1 | inactive | inactive | > 100 | inactive | inactive | > 100 µg/mL | inactive | inactive | inactive | inactive | inactive | inactive | inactive | inactive | > 100 µg/mL | inactive | > 100 | inactive | inactive | -0.4386 | Activity [11]: inactive; Activity (Candida albicans): inactive; Activity (Staphylococcus aureus): inactive |
| CNc1cncc(C(N)=O)n1 | inactive | inactive | – | inactive | inactive | – | inactive | inactive | inactive | inactive | inactive | inactive | inactive | inactive | – | inactive | – | inactive | inactive | – | Activity [11]: inactive; Activity (Candida albicans): inactive; Activity (Staphylococcus aureus): inactive |

— ChEMBL document CHEMBL3102810, “Alkylamino derivatives of pyrazinamide: synthesis and antimycobacterial evaluation” (Bioorg Med Chem Lett, 2014)
